Test results reported in ChEMBL document CHEMBL3994578, “Optimization of benzoquinone and hydroquinone derivatives as potent inhibitors of human 5-lipoxygenase” (Eur J Med Chem, 2017).
The source made the active and inactive calls. The rule behind the calls is not given here.

Columns and labels:
[1] = biological target: T1, Polyunsaturated fatty acid 5-lipoxygenase (Homo sapiens, UniProt P09917); test: Inhibition of recombinant human 5-lipoxygenase expressed in Escherichia coli BL21 using arachidonic acid as substrate preincubated for 15 mins followed by substrate addition measured after 10 mins by RP-HPLC method
T1 sequence (P09917 whole entry): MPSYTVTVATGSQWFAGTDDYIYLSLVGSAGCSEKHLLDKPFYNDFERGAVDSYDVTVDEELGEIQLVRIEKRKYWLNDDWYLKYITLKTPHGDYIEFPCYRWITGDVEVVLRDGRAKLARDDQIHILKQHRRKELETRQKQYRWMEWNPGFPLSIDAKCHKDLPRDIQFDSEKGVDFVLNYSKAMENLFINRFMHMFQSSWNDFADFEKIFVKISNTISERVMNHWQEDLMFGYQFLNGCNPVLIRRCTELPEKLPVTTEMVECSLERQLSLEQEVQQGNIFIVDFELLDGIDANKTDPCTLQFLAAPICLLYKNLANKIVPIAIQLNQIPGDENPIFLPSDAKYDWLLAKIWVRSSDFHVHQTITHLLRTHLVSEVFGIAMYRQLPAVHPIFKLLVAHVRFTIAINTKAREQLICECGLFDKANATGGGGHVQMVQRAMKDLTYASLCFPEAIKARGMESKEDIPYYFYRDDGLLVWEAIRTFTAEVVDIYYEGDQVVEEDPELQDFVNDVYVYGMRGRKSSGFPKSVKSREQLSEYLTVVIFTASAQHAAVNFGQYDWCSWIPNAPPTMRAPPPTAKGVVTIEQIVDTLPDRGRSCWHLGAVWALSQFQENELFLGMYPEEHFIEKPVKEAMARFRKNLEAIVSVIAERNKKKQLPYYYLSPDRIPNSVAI
How it was run: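 5-LO expressed in E. coli BL21 (pT3-5-LO) was semi-purified on ATP-agarose; 0.5 µg was used in 1 mL PBS with 1 mM EDTA and 1 mM ATP. Compound or 0.1% DMSO was preincubated 15 min at 4 °C, then samples were prewarmed 30 s at 37 °C. Reaction was started with 2 mM CaCl2 plus 20 μM AA and run 10 min at 37 °C. It was stopped with cold methanol, and products were measured by RP-HPLC. IC50 was read graphically from 4-5 concentrations; n = 3-4.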

[2] = biological target: T1, Polyunsaturated fatty acid 5-lipoxygenase; test: Inhibition of 5-lipoxygenase in human neutrophils assessed as inhibition of A23187-induced product formation using arachidonic acid as substrate preincubated for 15 mins followed by substrate and A23187 addition measured after 10 mins by RP-HPLC method
How it was run: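 Freshly isolated human neutrophils (5×10^6, from leukocyte concentrates by dextran sedimentation and Nycoprep) were taken up in 1 mL PBS pH 7.4 with 1 mg/mL glucose and 1 mM CaCl2. Cells were preincubated 15 min at 37 °C with compound or 0.1% DMSO, then stimulated with 2.5 μM A23187 plus 20 μM arachidonic acid for 10 min at 37 °C. The reaction was stopped with methanol on ice, and LTB4 all-trans isomers and 5-H(P)ETE were measured by RP-HPLC. IC50 was read graphically from 4-5 concentrations; 3-4 independent experiments.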

Mus musculus [3] = test: Anti-inflammatory activity in CD-1 mouse assessed as inhibition of carrageenan-induced paw edema at 1 mg/kg, ip pretreated for 30 mins followed by carrageenan injection measured up to 48 hrs by hydroplethismometric method; type: functional, organism-based
How it was run: (§1)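 Male CD-1 mice (35–40 g), n = 6 per group, given compound or vehicle (DMSO) i.p. 30 min before a subplantar injection of 50 μL 1% (w/v) carrageenan under light enflurane anaesthesia. Paw volume was read by hydroplethysmometer before injection (basal) and at 2, 4, 6, 24, 48 and 72 h. Data are mean ± SEM; two-way ANOVA with Bonferroni post test.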

Mus musculus [4] = test: Anti-inflammatory activity in CD-1 mouse model of Zymosan-induced peritonitis assessed as inflammatory cells in peritoneal lavage at 1 mg/kg, ip pretreated for 30 mins followed by Zymosan injection measured after 4 hrs (reference value: 7 +/- 0.47 10^6No_unit); type: functional
[5] = biological target: T2, Polyunsaturated fatty acid 5-lipoxygenase (Homo sapiens) (UniProt P09917); test: Non-competitive inhibition of recombinant human 5-lipoxygenase expressed in Escherichia coli BL21 using varying levels of arachidonic acid as substrate preincubated for 15 mins followed by substrate addition measured after 10 mins by RP-HPLC method
T2 sequence (whole entry): T1 sequence (P09917 whole entry)
How it was run: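 Semi-purified recombinant 5-LO (0.5 µg, E. coli BL21) in PBS with 1 mM EDTA and 1 mM ATP was preincubated 15 min at 4 °C with compound or 0.1% DMSO, then prewarmed 30 s at 37 °C. Reaction was started with 2 mM CaCl2 plus varying arachidonic acid concentrations and run 10 min at 37 °C. Products were measured by RP-HPLC as percent of control; n = 3.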

Mus musculus [6] = test: Anti-inflammatory activity in CD-1 mouse model of Zymosan-induced peritonitis assessed as LTC4 level in peritoneal lavage at 1 mg/kg, ip pretreated for 30 mins followed by Zymosan injection measured after 30 mins by EIA (reference value: 10.48 +/- 1.72 ng/ml); type: functional
Mus musculus [7] = test: Anti-inflammatory activity in CD-1 mouse assessed as inhibition of carrageenan-induced paw edema at 1 mg/kg, ip pretreated for 30 mins followed by carrageenan injection measured after 4 hrs by hydroplethismometric method relative to control; type: functional; settings: CD-1, ip; how it was run: as §1
Mus musculus [8] = test: Anti-inflammatory activity in CD-1 mouse assessed as inhibition of carrageenan-induced paw edema at 1 mg/kg, ip pretreated for 30 mins followed by carrageenan injection measured up to 72 hrs by hydroplethismometric method; type: functional, organism-based; how it was run: as §1
Mus musculus [9] = test: Anti-inflammatory activity in CD-1 mouse model of Zymosan-induced peritonitis assessed as LTC4 level in peritoneal lavage at 10 mg/kg, ip pretreated for 30 mins followed by Zymosan injection measured after 30 mins by EIA (reference value: 10.48 +/- 1.72 ng/ml); type: functional
Mus musculus [10] = test: Anti-inflammatory activity in CD-1 mouse model of Zymosan-induced peritonitis assessed as inflammatory cells in peritoneal lavage at 10 mg/kg, ip pretreated for 30 mins followed by Zymosan injection measured after 4 hrs (reference value: 7 +/- 0.47 10^6No_unit); type: functional

| Structure (SMILES) | IC50 [1] [nM] | IC50 [2] [nM] | other results |
| --- | --- | --- | --- |
| CCCCCCCCCCCCCC1=C(OC)C(OC)=CC(=O)C1=O | – | – | inhibition (Mus musculus [3]): Active; Activity (Mus musculus [4]): 3.78 10^6 cells; inhibition [5]: Active; Activity (Mus musculus [6]): 0.14 ng/mL; inhibition in vivo at 1 mg/kg (Mus musculus [7]): 75% |
| CCCCCCCCCCCCCc1c(O)c(O)cc(OC)c1OC | 60 | 28 | Activity (Mus musculus [4]): 3.08 10^6 cells; inhibition [5]: Active; Activity (Mus musculus [6]): 1.58 ng/mL; inhibition in vivo at 1 mg/kg (Mus musculus [7]): 77.4%; inhibition (Mus musculus [8]): Active |
| CC(c1cc2ccccc2s1)N(O)C(N)=O (stereo not drawn) [ZILEUTON] | – | – | Activity (Mus musculus [9]): 3.35 ng/mL; Activity (Mus musculus [10]): 2.88 10^6 cells |
| COC1=CC(=O)C(=O)C(CCCCCCCCCCO)=C1OC | 1080 | 360 | – |
| COC1=CC(=O)C(OC)=C(C(CCCCCCCCCO)OC(C)=O)C1=O (stereo not drawn) | 490 | 1620 | – |
| CCCCCCCCCCCCCc1c(O)c(O)cc(OC)c1O | 290 | 1600 | – |
| CCCCCCCCCCCCCc1c(O)c(OC)cc(O)c1OC | 260 | 310 | – |
| CCCCCCCCCCCc1c(O)c(O)cc(OC)c1OC | 100 | 30 | – |
| COC1=CC(=O)C(OC)=C(C(O)CCCCCCCCCO)C1=O (stereo not drawn) | 1460 | 660 | – |

Continued, in another order:

| IC50 [1] [nM] | IC50 [2] [nM] | Structure (SMILES) | other results |
| --- | --- | --- | --- |
| 1840 | 330 | COC1=CC(=O)C(OC)=C(CCCCCCCCO)C1=O | – |
| 220 | 150 | COC1=CC(=O)C(=O)C(CCCCCCCCO)=C1OC | – |
| 1750 | 550 | COC1=CC(=O)C(OC)=C(CCCCCCCCCCO)C1=O | – |
| 1960 | 120 | COC1=CC(=O)C(=O)C(CCCCCCCCCCCO)=C1OC | – |
| 1510 | 200 | COC1=CC(=O)C(OC)=C(CCCCCCCCCCCO)C1=O | – |
| 240 | 90 | CCCCCCCCCCCCc1c(O)c(O)cc(OC)c1OC | – |
